Results reported in ChEMBL document CHEMBL2086241, “Molecular modeling, synthesis and screening of some new 4-thiazolidinone derivatives with promising selective COX-2 inhibitory activity” (Eur J Med Chem, 2012).

What was measured:
[1] = Selectivity index, ratio of IC50 for ovine COX1 to IC50 for human recombinant COX2
[2] = target: T1, Prostaglandin G/H synthase 2 (Homo sapiens, UniProt P35354); test: Inhibition of human recombinant COX2 assessed as inhibition of PGF2alpha production from PGH2 by enzyme immunoassay
T1 sequence (P35354 whole entry): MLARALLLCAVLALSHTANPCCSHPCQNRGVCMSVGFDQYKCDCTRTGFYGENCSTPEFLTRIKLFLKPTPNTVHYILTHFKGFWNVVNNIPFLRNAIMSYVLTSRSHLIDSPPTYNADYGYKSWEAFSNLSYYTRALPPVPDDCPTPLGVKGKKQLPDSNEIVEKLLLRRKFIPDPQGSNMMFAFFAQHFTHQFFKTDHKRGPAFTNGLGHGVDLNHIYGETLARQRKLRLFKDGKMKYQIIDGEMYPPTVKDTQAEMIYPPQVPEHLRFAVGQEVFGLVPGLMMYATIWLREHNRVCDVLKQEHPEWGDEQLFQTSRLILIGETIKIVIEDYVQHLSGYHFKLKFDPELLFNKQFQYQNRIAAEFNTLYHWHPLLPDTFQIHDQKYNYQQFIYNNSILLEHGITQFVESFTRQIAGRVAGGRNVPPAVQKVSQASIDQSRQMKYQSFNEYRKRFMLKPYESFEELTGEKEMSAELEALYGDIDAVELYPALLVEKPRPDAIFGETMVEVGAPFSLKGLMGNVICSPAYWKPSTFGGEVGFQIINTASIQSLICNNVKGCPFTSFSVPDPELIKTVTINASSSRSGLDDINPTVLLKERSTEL

[3] = target: T2, Prostaglandin G/H synthase 1 (Ovis aries, UniProt P05979); test: Inhibition of ovine COX1 assessed as inhibition of PGF2alpha production from PGH2 by enzyme immuno assay
T2 sequence (P05979 whole entry): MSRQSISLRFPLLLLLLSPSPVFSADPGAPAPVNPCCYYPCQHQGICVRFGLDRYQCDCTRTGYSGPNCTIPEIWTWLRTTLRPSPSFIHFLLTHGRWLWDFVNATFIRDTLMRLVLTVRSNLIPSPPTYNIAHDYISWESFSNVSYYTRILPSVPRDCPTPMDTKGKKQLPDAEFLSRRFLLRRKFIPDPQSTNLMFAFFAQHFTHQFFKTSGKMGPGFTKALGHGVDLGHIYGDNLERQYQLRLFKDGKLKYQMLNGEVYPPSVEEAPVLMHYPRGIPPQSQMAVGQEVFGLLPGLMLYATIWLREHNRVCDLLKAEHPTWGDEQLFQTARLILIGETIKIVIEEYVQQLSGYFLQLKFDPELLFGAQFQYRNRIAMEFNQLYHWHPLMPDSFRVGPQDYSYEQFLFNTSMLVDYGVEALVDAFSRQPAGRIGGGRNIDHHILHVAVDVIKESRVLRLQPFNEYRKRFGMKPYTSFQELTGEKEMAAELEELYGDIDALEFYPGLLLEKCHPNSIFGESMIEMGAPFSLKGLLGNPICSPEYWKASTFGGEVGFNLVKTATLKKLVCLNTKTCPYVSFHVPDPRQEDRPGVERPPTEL
Outline: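 Ovine COX-1 in Tris-HCl buffer, pH 8.0, with heme, preincubated 10 min at 37 °C. Arachidonic acid started the reaction, which was stopped after 2 min with 1 M HCl. PGH₂ was reduced to PGF2α with stannous chloride, and PGF2α was quantified by competitive EIA with an AChE tracer and Ellman's reagent. IC50 came from concentration–inhibition curves, duplicate determinations.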

SMILES	Ratio IC50 [1]	IC50 [2]	IC50 [3]
Cc1ccc(C2SCC(=O)N2Nc2ccc(S(N)(=O)=O)cc2)cc1 (stereo not given)	3.49	24.5 µM	85.5 µM
CS(=O)(=O)c1ccc(NN2C(=O)CSC2c2ccc(Cl)cc2)cc1 (stereo not given)	0.68	122 µM	83 µM
NS(=O)(=O)c1ccc(NN2C(=O)CSC2c2ccc(C(F)(F)F)cc2)cc1 (stereo not given)	1.05	51.8 µM	54.5 µM
NS(=O)(=O)c1ccc(NN2C(=O)CSC2c2ccc(Cl)cc2)cc1 (stereo not given)	0.85	45.5 µM	38.9 µM
CS(=O)(=O)c1ccc(NN2C(=O)CSC2c2ccc(C(F)(F)F)cc2)cc1 (stereo not given)	1.61	37.8 µM	61.1 µM
CS(=O)(=O)c1ccc(NN2C(=O)CSC2c2ccc(F)cc2)cc1 (stereo not given)	1.38	45.4 µM	62.7 µM
NS(=O)(=O)c1ccc(NN2C(=O)CSC2c2ccccc2)cc1 (stereo not given)	1.23	78.2 µM	96.4 µM
CS(=O)(=O)c1ccc(NN2C(=O)CSC2c2ccccc2)cc1 (stereo not given)	3.16	20 µM	63.2 µM
Cc1ccc(C2SCC(=O)N2Nc2ccc(S(C)(=O)=O)cc2)cc1 (stereo not given)	7.27	14.4 µM	105 µM
NS(=O)(=O)c1ccc(NN2C(=O)CSC2c2ccc(F)cc2)cc1 (stereo not given)	0.67	63 µM	42.1 µM
